A short description of experiment [1]: Cytotoxicity against human SGC7901 cells after 48 hrs by MTT assay. In kind it is functional, cell-based. The note with it: SGC-7901, 48 h. Summed up:
(§1)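 Cells were grown to log phase in RPMI 1640 with 10% FBS and seeded at 3×10^4 cells/mL. After 24 h preincubation (37 °C, 5% CO2) they were exposed 48 h to preset concentrations, 6 wells each; vehicle 0.1% DMSO, 5-fluorouracil as reference. MTT (2.5 mg/mL in PBS) for 4 h, formazan dissolved in DMSO, A570 read. IC50 taken at 50% survival; mean ± SD of three experiments in triplicate.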

Experiment [2] relates to MGC-803. Briefly: Cytotoxicity against human MGC803 cells after 48 hrs by MTT assay. In kind it is functional, cell-based. The note with it: MGC-803, 48 h. Summed up: as §1
(Formazan colour is commonly taken as a measure of viable cells.)

Another experiment relates to Bcap37. The experiment can be described thus: Cytotoxicity against human Bcap37 cells after 48 hrs by MTT assay. In kind it is functional, cell-based. The note with it: Bcap37, 48 h. In a few lines: as §1
Experiment [3] concerns the target Telomerase reverse transcriptase (Homo sapiens, UniProt O14746). Briefly: Inhibition of telomerase in human MGC803 cells after 24 hrs by TRAP-PCR-ELISA. Type of experiment: cell-based, MGC-803. (In general: ELISA stands for enzyme-linked immunosorbent assay.)
Experiment [4] concerns MGC-803. Briefly: Cell cycle arrest in human MGC803 cells assessed as accumulation at G1 phase at 3 uM after 48 hrs by propidium iodide staining-based flow cytometry (reference value: 62.91%). In kind it is functional. In general terms: Flow cytometry measures light scatter and fluorescence of single cells or particles in a stream.
Experiment [5] relates to MGC-803. Briefly: Cell cycle arrest in human MGC803 cells assessed as accumulation at G2 phase at 3 uM after 48 hrs by propidium iodide staining-based flow cytometry (reference value: 6.7%). Type of experiment: functional.
For experiment [6], the system named is MGC-803. The experiment can be described thus: Cell cycle arrest in human MGC803 cells assessed as accumulation at S phase at 3 uM after 48 hrs by propidium iodide staining-based flow cytometry (reference value: 30.38%). Type of experiment: functional.

Structures are written as SMILES.

Sequence of Telomerase reverse transcriptase (O14746 whole entry): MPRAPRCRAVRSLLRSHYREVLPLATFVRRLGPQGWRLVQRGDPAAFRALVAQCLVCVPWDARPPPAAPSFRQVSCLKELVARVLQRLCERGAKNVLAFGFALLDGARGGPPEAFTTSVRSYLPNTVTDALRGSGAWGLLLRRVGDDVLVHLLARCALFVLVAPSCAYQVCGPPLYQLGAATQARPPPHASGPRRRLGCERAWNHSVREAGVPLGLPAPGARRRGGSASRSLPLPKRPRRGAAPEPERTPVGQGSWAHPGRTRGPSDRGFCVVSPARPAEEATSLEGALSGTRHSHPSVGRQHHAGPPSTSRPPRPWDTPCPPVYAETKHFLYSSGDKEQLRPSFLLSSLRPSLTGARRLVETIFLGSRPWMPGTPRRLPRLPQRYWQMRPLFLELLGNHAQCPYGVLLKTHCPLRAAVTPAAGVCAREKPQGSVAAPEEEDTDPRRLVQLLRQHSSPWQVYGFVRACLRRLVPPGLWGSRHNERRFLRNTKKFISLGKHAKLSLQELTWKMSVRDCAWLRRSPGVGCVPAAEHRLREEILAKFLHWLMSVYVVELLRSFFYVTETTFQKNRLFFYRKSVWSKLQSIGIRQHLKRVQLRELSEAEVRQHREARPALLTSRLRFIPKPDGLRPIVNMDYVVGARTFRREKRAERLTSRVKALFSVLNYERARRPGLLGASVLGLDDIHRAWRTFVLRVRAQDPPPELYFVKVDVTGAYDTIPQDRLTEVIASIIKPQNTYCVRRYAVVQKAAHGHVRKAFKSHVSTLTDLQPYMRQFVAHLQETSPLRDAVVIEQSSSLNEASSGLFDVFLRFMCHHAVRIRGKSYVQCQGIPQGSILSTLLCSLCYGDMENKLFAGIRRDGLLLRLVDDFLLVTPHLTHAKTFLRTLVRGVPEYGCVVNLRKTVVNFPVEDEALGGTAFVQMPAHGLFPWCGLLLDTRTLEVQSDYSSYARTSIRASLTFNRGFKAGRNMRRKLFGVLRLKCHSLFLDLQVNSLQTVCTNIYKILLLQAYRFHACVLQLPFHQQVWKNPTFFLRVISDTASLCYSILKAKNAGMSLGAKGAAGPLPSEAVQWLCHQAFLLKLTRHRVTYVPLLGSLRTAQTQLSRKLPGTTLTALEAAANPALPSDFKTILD

In general, IC50 refers to the concentration at which inhibition is half-maximal. Lower therefore signals inhibition by little substance. Consider `CCCc1nn(C)c(C(N)=O)c1NC(=O)c1cc(OC)c(OC)cc1OC`, for which the IC50 in experiment [1] was determined as 34.8 µM; in the experiment on MGC-803 [2] it was 29.5 µM; in the experiment with Bcap37, 33.5 µM; in experiment [3] it was 12.2 µM.
As to `CCCc1nn(C)c2c(=O)[nH]c(/C=C/c3ccco3)nc12`, the half-maximal inhibitory concentration (IC50) in experiment [1] was determined as 10.3 µM; in the experiment with MGC-803 [2] it was 7.14 µM; in the experiment on Bcap37, 28.7 µM; in experiment [3] it was 15.2 µM.
Turning to `O=c1[nH]cc(F)c(=O)[nH]1` [FLUOROURACIL], the IC50 in experiment [1] turned out to be 6.56 µM; in the experiment on Bcap37, 5.18 µM.
Take `CCCc1nn(C)c(C(N)=O)c1NC(=O)c1cc(OC)c(OC)c(OC)c1`: the IC50 in experiment [1] is 13.4 µM; with MGC-803 [2] it was 4.57 µM; in the experiment on Bcap37 it was 40.4 µM; in experiment [3] it was 7.87 µM.
Consider `CCCc1nn(C)c2c(=O)[nH]c(/C=C/c3ccccc3)nc12`, for which the IC50 amounted to 17.2 µM in experiment [1], 22.6 µM in the experiment with MGC-803 [2] and 45.3 µM in the experiment with Bcap37.
`CCCc1nn(C)c(C(N)=O)c1NC(=O)/C=C/c1ccccc1`: the 50% inhibitory concentration (IC50) is 8.11 µM in experiment [1], 3.44 µM in the experiment on MGC-803 [2], 46.7 µM in the experiment with Bcap37 and 1.98 µM in experiment [3].
On to `CCCc1nn(C)c2c(=O)[nH]c(/C=C/c3cc(OC)c(OC)c(OC)c3)nc12`, for which the IC50 was determined as 25.7 µM in experiment [1], 32.8 µM in the experiment on MGC-803 [2], 37.4 µM in the experiment with Bcap37 and 19 µM in experiment [3].
Regarding `CCCc1nn(C)c(C(N)=O)c1NC(=O)/C=C/c1ccco1`, the IC50 is 8.3 µM in experiment [1], 3.01 µM in the experiment on MGC-803 [2], 10.5 µM in the experiment on Bcap37 and 1.02 µM in experiment [3]. For the same compound, the Activity stood at 59.82% with MGC-803 [4], 2.46% with MGC-803 [5] and 42.2% in the experiment on MGC-803 [6].
As for `CCCc1nn(C)c(C(N)=O)c1NC(=O)/C=C/c1cc(OC)c(OC)c(OC)c1`, the IC50 in experiment [1] was 12.8 µM; in the experiment with MGC-803 [2], 4.24 µM; in the experiment with Bcap37, 55.7 µM; in experiment [3], 3.49 µM.
